Target: not listed separately
Assay: Agonist activity at PPARgamma in human MKN45 cells assessed as induction of cell aggregation incubated for 5 days by Hoechst 33342 staining based IN cell analyzer method

Row | Compound | EC50 [nM]
1 | CCCc1nc2c(C)cccc2n1Cc1ccc2c(c1)COc1ccccc1/C2=C(\C)c1noc(=O)[nH]1 | 3.3
2 | C/C(=C1/c2ccc(Cc3c(C4CC4)nc4ccc(Cl)cn34)cc2COc2cc(F)ccc21)c1noc(=O)[nH]1 | 2
3 | C/C(=C1/c2ccc(Cn3c(C4CC4)nc4c(Cl)nccc43)cc2COc2cc(F)ccc21)c1noc(=O)[nH]1 | 22
4 | C/C(=C1/c2ccc(Cc3c(C4CC4)nc4c5c(ccn34)OCC5)cc2COc2cc(F)ccc21)c1noc(=O)[nH]1 | 19
5 | CCCc1nc2ccccc2n1Cc1ccc2c(c1)COc1ccc(F)cc1/C2=C(\C)c1noc(=O)[nH]1 | 7
6 | CCCc1nc2ccccc2n1Cc1ccc2c(c1)COc1c(F)cccc1/C2=C(\C)c1noc(=O)[nH]1 | 3.8
7 | C/C(=C1/c2ccc(Cn3c(C4CC4)nc4cscc43)cc2COc2cc(F)ccc21)c1noc(=O)[nH]1 | 3
8 | C/C(=C1/c2ccc(Cc3c(C4CC4)nc4cc(Cl)ccn34)cc2COc2cc(F)ccc21)c1noc(=O)[nH]1 | 1.4
9 | C/C(=C1/c2ccc(Cc3c(C4CC4)nc4cc(F)ccn34)cc2COc2cc(F)ccc21)c1noc(=O)[nH]1 | 1.7
10 | C/C(=C1/c2ccc(Cn3c(C4CC4)nc4c(Cl)ccnc43)cc2COc2cc(F)ccc21)c1noc(=O)[nH]1 | 32
11 | C/C(=C1/c2ccc(Cc3c(C4CC4)nc4ccccn34)cc2COc2cc(F)ccc21)c1noc(=O)[nH]1 | 5.3
12 | C/C(=C1/c2ccc(Cc3c(C4CC4)nc4c(Cl)cccn34)cc2COc2cc(F)ccc21)c1noc(=O)[nH]1 | 2.5
13 | CCCc1nc2ccccc2n1Cc1ccc2c(c1)COc1cc(F)ccc1/C2=C(\C)c1noc(=O)[nH]1 | 1

Target: T1, Peroxisome proliferator-activated receptor gamma (Homo sapiens, UniProt P37231)
T1 sequence (P37231 whole entry): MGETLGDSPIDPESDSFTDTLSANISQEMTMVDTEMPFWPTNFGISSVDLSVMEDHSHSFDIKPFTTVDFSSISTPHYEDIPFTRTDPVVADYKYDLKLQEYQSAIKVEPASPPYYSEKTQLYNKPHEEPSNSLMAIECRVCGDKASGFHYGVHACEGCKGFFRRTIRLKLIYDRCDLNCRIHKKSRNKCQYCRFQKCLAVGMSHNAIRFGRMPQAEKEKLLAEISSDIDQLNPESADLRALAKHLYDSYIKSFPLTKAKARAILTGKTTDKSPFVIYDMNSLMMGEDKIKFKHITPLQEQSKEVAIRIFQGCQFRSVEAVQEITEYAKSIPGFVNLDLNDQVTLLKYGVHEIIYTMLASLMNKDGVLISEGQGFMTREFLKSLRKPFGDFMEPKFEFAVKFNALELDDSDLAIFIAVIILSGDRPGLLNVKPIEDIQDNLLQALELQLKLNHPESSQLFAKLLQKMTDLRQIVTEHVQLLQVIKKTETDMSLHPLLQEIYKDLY
Assay: Agonist activity at PPARgamma in human MKN45 cells assessed as induction of cell aggregation incubated for 5 days by Hoechst 33342 staining based IN cell analyzer method
Summary of the method: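 MKN45 cells in RPMI1640 with 10% FBS at 37 °C, 5% CO2, seeded 2500 cells/well and exposed to compound 1-1000 nM (n = 3 per concentration) for 5 days. Nuclei stained with Hoechst 33342, imaged on IN Cell Analyzer, nuclear area computed. Maximum activity expressed as % of reference compound maximum; EC50 = concentration giving 50% of own maximum.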

Row | Compound | EC50 [nM]
14 | COCc1nc2cc(Cl)ccn2c1Cc1ccc2c(c1)COc1cc(F)ccc1/C2=C(\C)c1noc(=O)[nH]1 | 1

Source: BindingDB's records for doi:10.1016/j.bmc.2019.115122 (Hokkaido University, 2019)
